Broadly, the pIC50 is −log10 of the IC50, conventionally taken in molar units. One may read the IC50 as the concentration that gives 50% inhibition.

Data set [1] deals with ASPC1. Briefly: Phototoxicity in human AsPC1 cells assessed as induction of apoptosis by measuring late apoptotic cells at 60 nM preincubated for 3 hrs followed by 9 J/cm2 laser light irradiation and measured after 24 hrs by Annexin V-FITC/propidium iodide staining based flow cytometry (reference value: 0.41%). The class given is functional. (A flow cytometer gives signals particle by particle.)

A short description of data set [2]: Drug uptake in human AsPC1 cells at 5 uM after 24 hrs by FACS analysis relative to chlorin e6. In kind it is ADME, cell-based. The note with it: aspc1, 24 h. The essentials:
(§1)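 AsPC-1 cells (2 x 10^5) were seeded and kept in the dark at 37 °C for 24h. They were then incubated with 5 µM compound for 30 min to 24h. Cells were harvested by trypsin, washed three times in PBS and resuspended in PBS. Uptake was read as mean fluorescence intensity by FACS.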

In data set [3] the test system is ASPC1. As to the kind of experiment: Phototoxicity in human AsPC1 cells assessed as induction of apoptosis by measuring upregulation of cleaved caspase-9 expression at 20 to 40 nM preincubated for 3 hrs followed by 9 J/cm2 laser light irradiation and measured after 24 hrs by Western blot analysis. The class given is functional, cell-based. The essentials:
(§2)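 Cells in six-well plates were exposed to compound for 3h and irradiated at 660 nm (50 mW, 9 J/cm²), then incubated 24h. Lysis was on ice in modified RIPA buffer (pH 7.4) with protease inhibitors. After clearing at 10,000g for 10 min at 4 °C, proteins were separated by 10% SDS-PAGE, blotted and detected by ECL.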
In general terms: A western blot detects proteins with antibodies after separation by electrophoresis.

The subject of data set [4] is ASPC1. As to the kind of experiment: Potency index, ratio of chlorin e6 IC50 to compound IC50 for phototoxicity in human AsPC1 cells. In kind it is functional.
The test system of data set [5] is ASPC1. As to the kind of experiment: Phototoxicity in human AsPC1 cells assessed as induction of apoptosis by measuring downregulation of Bcl2 expression at 20 to 40 nM preincubated for 3 hrs followed by 9 J/cm2 laser light irradiation and measured after 24 hrs by Western blot analysis. The class given is functional, cell-based. The essentials:
as §2

Data set [6] concerns ASPC1. Briefly: Phototoxicity in human AsPC1 cells assessed as induction of apoptosis by measuring early apoptotic cells at 20 nM preincubated for 3 hrs followed by 9 J/cm2 laser light irradiation and measured after 24 hrs by Annexin V-FITC/propidium iodide staining based flow cytometry (reference value: 7.05%). In kind it is functional.
The test system of data set [7] is ASPC1. Briefly: Phototoxicity in human AsPC1 cells assessed as induction of apoptosis by measuring necrotic cells at 20 nM preincubated for 3 hrs followed by 9 J/cm2 laser light irradiation and measured after 24 hrs by Annexin V-FITC/propidium iodide staining based flow cytometry (reference value: 1.03%). In kind it is functional.
Data set [8] deals with ASPC1. Briefly: Phototoxicity in human AsPC1 cells assessed as induction of apoptosis by measuring early apoptotic cells at 40 nM preincubated for 3 hrs followed by 9 J/cm2 laser light irradiation and measured after 24 hrs by Annexin V-FITC/propidium iodide staining based flow cytometry (reference value: 7.05%). The class given is functional.
For data set [9], the system named is MIA PaCa-2. Briefly: Potency index, ratio of chlorin e6 IC50 to compound IC50 for phototoxicity in human MIAPaCa2 cells. The class given is functional.
Data set [10] can be described thus: Selectivity index, ratio of IC50 for dark toxicity in human PANC1 cells to IC50 for phototoxicity in human PANC1 cells. The class given is cell-based, PANC-1. The note with it: read-out: Ratio IC50. The essentials:
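The ratio is the dark-toxicity IC50 over the phototoxicity IC50 in the same cell line, both from 72h MTT. The dark arm received no light. The photo arm was irradiated at 660 nm, 50 mW, 9 J/cm² after 3h compound exposure.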

The nature of data set [11]: Induction of singlet oxygen production in DMSO assessed as DPBF absorption intensity (reference value: 100%). The class given is functional. Put shortly:
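DPBF (50 µM in DMSO) was mixed with 1 µM photosensitizer in the dark. Samples were irradiated at 660 nm, 50 mW, 2 J/cm² for 40 s. Singlet oxygen was read as the decay of normalized DPBF absorbance at 418 nm relative to a DPBF-only control.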

Data set [12] concerns ASPC1. As to the kind of experiment: Phototoxicity in human AsPC1 cells assessed as induction of apoptosis by measuring necrotic cells at 60 nM preincubated for 3 hrs followed by 9 J/cm2 laser light irradiation and measured after 24 hrs by Annexin V-FITC/propidium iodide staining based flow cytometry (reference value: 1.03%). In kind it is functional.
Data set [13] relates to ASPC1. Briefly: Phototoxicity in human AsPC1 cells assessed as induction of apoptosis by measuring live cells at 60 nM preincubated for 3 hrs followed by 9 J/cm2 laser light irradiation and measured after 24 hrs by Annexin V-FITC/propidium iodide staining based flow cytometry (reference value: 91.51%). In kind it is functional.
The test system of data set [14] is MIA PaCa-2. As to the kind of experiment: Phototoxicity in human MIAPaCa2 cells assessed as reduction in cell viability preincubated for 3 hrs followed by 9 J/cm2 laser light irradiation and measured after 72 hrs by MTT assay. In kind it is functional, cell-based. The note with it: MIA PaCa-2, light or radiation study. The essentials:
(§3)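 Cells were seeded at 5.0 x 10^3 per well and incubated overnight at 37 °C. AsPC-1 was in RPMI-1640 and MIA PaCa-2/PANC-1 in DMEM, with 10% FBS. Cells took up compound for 3h, then received 660 nm laser light (50 mW, 9 J/cm²).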
(Tetrazolium assays rely on reduction of a dye to a coloured formazan, in cell work by metabolically active cells.)

Data set [15] is described as follows: Drug uptake in human AsPC1 cells at 5 uM by FACS analysis. In kind it is ADME, cell-based. The conditions noted are these: aspc1, 5 µM, TDE = time-dependent effect. The essentials:
as §1

Data set [16] relates to PANC-1. As to the kind of experiment: Potency index, ratio of chlorin e6 IC50 to compound IC50 for phototoxicity in human PANC1 cells. The class given is functional.
Data set [17] can be described thus: Dark toxicity in human MIAPaCa2 cells assessed as reduction in cell viability after 72 hrs by MTT assay. In kind it is cell-based, MIA PaCa-2. The essentials:
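AsPC-1 cells were grown in RPMI-1640, and MIA PaCa-2 and PANC-1 in DMEM, each with 10% FBS and 1% penicillin/streptomycin. 5.0 x 10^3 cells were seeded and left overnight at 37 °C. They were exposed to 0-300 µM compound for 3h without laser irradiation, then held 72h in the dark at 37 °C, 5% CO₂. Viability was read by MTT.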

Data set [18] has as its system ASPC1. As to the kind of experiment: Phototoxicity in human AsPC1 cells assessed as induction of apoptosis by measuring necrotic cells at 40 nM preincubated for 3 hrs followed by 9 J/cm2 laser light irradiation and measured after 24 hrs by Annexin V-FITC/propidium iodide staining based flow cytometry (reference value: 1.03%). The class given is functional.
The nature of data set [19]: Drug uptake in human AsPC1 cells at 5 uM after 3 hrs by FACS analysis relative to chlorin e6. The note with it: aspc1, 3 h. The class given is ADME, cell-based. Put shortly:
as §1

Data set [20] has as its system ASPC1. As to the kind of experiment: Phototoxicity in human AsPC1 cells assessed as induction of apoptosis by measuring early apoptotic cells at 60 nM preincubated for 3 hrs followed by 9 J/cm2 laser light irradiation and measured after 24 hrs by Annexin V-FITC/propidium iodide staining based flow cytometry (reference value: 7.05%). In kind it is functional.
Data set [21] in a line: Drug uptake in human AsPC1 cells at 5 uM up to 0.5 to 24 hrs by FACS analysis. The note with it: aspc1, 5 µM. In kind it is ADME, cell-based. The essentials:
as §1

The subject of data set [22] is ASPC1. As to the kind of experiment: Phototoxicity in human AsPC1 cells assessed as induction of apoptosis by measuring live cells at 40 nM preincubated for 3 hrs followed by 9 J/cm2 laser light irradiation and measured after 24 hrs by Annexin V-FITC/propidium iodide staining based flow cytometry (reference value: 91.51%). In kind it is functional.
The nature of data set [23]: Solubility of the compound in 2% DMSO/98% de-ionized water at 8.2 uM. In kind it is physicochemical. The conditions noted are these: buffer.
Data set [24] concerns PANC-1. Briefly: Phototoxicity in human PANC1 cells assessed as reduction in cell viability preincubated for 3 hrs followed by 9 J/cm2 laser light irradiation and measured after 72 hrs by MTT assay. The class given is functional, cell-based. The conditions noted are these: PANC-1, light or radiation study. Put shortly: as §3

pIC50: −log10 of the molar value. Active and inactive are the calls of the source. The calls are words filed in the database; no cut-off is given here.

With `C=Cc1c(C)c2cc3nc(c(CC(=O)OC)c4[nH]c(cc5nc(cc1[nH]2)C(C)=C5CC)c(C)c4C(=O)NCCOCCOCCNC(=O)CCCC(=O)Oc1ccc(/C=C/C(=O)CC(=O)/C=C/c2ccc(O)c(OC)c2)cc1OC)C(CCC(=O)OC)C3C` (centres undefined), the Activity with ASPC1 [1] worked out at 15.65%; in the data set on ASPC1 [6] it was 15.09%; in the data set on ASPC1 [7] it was 1.43%; in the data set with ASPC1 [8], 16.27%; in data set [11], 12.1%; with ASPC1 [12] it was 8.08%. Besides, the Activity in the data set with ASPC1 [13] was 51.45%; with ASPC1 [18] it was 2.22%; in the data set on ASPC1 [20] it was 24.82%; in the data set with ASPC1 [22] it was 70.74%. In addition, the “fold change (FC)” value in data set [2] is listed as 29; in data set [19] it was 47. Also, the outcome in the data set with ASPC1 [3] and in the data set on ASPC1 [5] was Active. Further, the “Ratio IC50” value in the data set with ASPC1 [4] stood at 488; with MIA PaCa-2 [9], 452; in the data set with PANC-1 [16], 247. The selectivity ratio in data set [10] is > 7500. Further, the pIC50 in the data set on MIA PaCa-2 [14] was 7.46; in the data set with PANC-1 [24] it was 7.40. Further, the Drug uptake entry in data set [15] is on record as “Tde”; in data set [21], “Active”. The IC50 at 72 h in data set [17] worked out at 83000 nM. The solubility entry in data set [23] is reported as “Soluble”.

For the origin of these results see ChEMBL document CHEMBL4145531, “Synthesis of novel Chlorin e6-curcumin conjugates as photosensitizers for photodynamic therapy against pancreatic carcinoma” (Eur J Med Chem, 2018).
